Test results reported in ChEMBL document CHEMBL1833970, “One-pot syntheses of pseudopteroxazoles from pseudopterosins: a rapid route to non-natural congeners with improved antimicrobial activity” (J Nat Prod, 2011).
Values after ≈ are worked out from the molar mass of the structure shown. Active and inactive are the calls of the source. The rule behind the calls is not given here.

Columns and labels:
[1] = test system: Mycolicibacterium smegmatis; assay: Antimicrobial activity against Mycobacterium smegmatis ATCC 12051 after 5 days by microbroth dilution antibiotic susceptibility assay; assay type: functional; settings: ATCC 12051, 120 h
Summary of the method: (§1)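 Microbroth dilution per CLSI M24-A for fast-growing mycobacteria. Compounds prepared in sterile 20% DMSO and serially diluted to eight concentrations, triplicate on separate plates. Uninoculated and untreated (media + 20% DMSO) controls plus a control antibiotic column. Incubated 5 days at 30 °C; growth relative to untreated wells scored visually to give MIC.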

[2] = test system: Mycolicibacterium diernhoferi; assay: Antimicrobial activity against Mycobacterium diernhoferi ATCC 19340 after 5 days by microbroth dilution antibiotic susceptibility assay; assay type: functional; settings: ATCC 19340, 120 h; summary of the method: as §1
[3] = test system: Enterococcus faecium; assay: Antimicrobial activity against vancomycin-resistant Enterococcus faecium Ef 379 after 22 hrs by microbroth dilution antibiotic susceptibility assay; assay type: functional, organism-based; settings: Ef 379, 22 h
Summary of the method: (§2)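 CLSI M7-A6 broth microdilution, run in triplicate. Compounds were made up in sterile 20% DMSO and serially diluted to eight concentrations. Plates carried uninoculated and untreated controls (media + 20% DMSO) plus a control antibiotic column. OD600 was read at time zero and after 22 h at 37 °C. Time-zero readings were subtracted, survival was calculated relative to vehicle wells, and IC50 was derived.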

[4] = test system: Staphylococcus aureus; assay: Antimicrobial activity against methicillin-resistant Staphylococcus aureus ATCC 33591 after 22 hrs by microbroth dilution antibiotic susceptibility assay; assay type: functional, organism-based; settings: ATCC 33591, 22 h; summary of the method: as §2
[5] = test system: Pseudomonas aeruginosa; assay: Antimicrobial activity against Pseudomonas aeruginosa ATCC 14210 after 22 hrs by microbroth dilution antibiotic susceptibility assay; assay type: functional, organism-based
Summary of the method: (§3)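 Microbroth dilution per CLSI M7-A6. Compounds in sterile 20% DMSO, serially diluted to eight concentrations, tested in triplicate with uninoculated and untreated controls. Control antibiotic was gentamycin for P. aeruginosa, ciprofloxacin for P. vulgaris and nystatin for C. albicans. OD600 read at time zero and after 22 h at 37 °C. Survival relative to vehicle calculated after baseline subtraction; IC50 derived.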

[6] = test system: Candida albicans; assay: Antimicrobial activity against Candida albicans ATCC 14035 after 22 hrs by microbroth dilution antibiotic susceptibility assay; assay type: functional, organism-based; summary of the method: as §3
[7] = test system: Proteus vulgaris; assay: Antimicrobial activity against Proteus vulgaris ATCC 12454 after 22 hrs by microbroth dilution antibiotic susceptibility assay; assay type: functional, organism-based; summary of the method: as §3

Row | SMILES | MIC [1] | MIC [2] | IC50 [3] | IC50 [4] | Activity [5] | Activity [6] | Activity [7]
1 | CSCCc1nc2c(C)c3c4c(c2o1)[C@@H](C)CC[C@@H]4[C@@H](C)C[C@H]3C=C(C)C | 16 µg/mL (≈ 41.7 µM) | 16 µg/mL (≈ 41.7 µM) | > 128 µg/mL | > 128 µg/mL | inactive | inactive | 
2 | CO[C@H]1/C=C/O[C@@]2(C)Oc3c(C)c(O)c4c(O)c(c(/C=N/N5CCN(C)CC5)c(O)c4c3C2=O)NC(=O)/C(C)=C\C=C\[C@H](C)[C@H](O)[C@@H](C)[C@@H](O)[C@@H](C)[C@H](OC(C)=O)[C@@H]1C [RIFAMPIN] | 4 µg/mL (≈ 4.86 µM) | 4 µg/mL (≈ 4.86 µM) | 8.75 µg/mL (≈ 10.6 µM) |  |  |  | 
3 | CC(C)=C[C@@H]1C[C@H](C)[C@H]2CC[C@H](C)c3c2c1c(C)c1nc([C@@H](C)O)oc31 | 16 µg/mL (≈ 45.3 µM) | 8 µg/mL (≈ 22.6 µM) | > 128 µg/mL | > 128 µg/mL | inactive | inactive | 
4 | CC(C)=C[C@@H]1C[C@H](C)[C@H]2CC[C@H](C)c3c2c1c(C)c1ocnc31 [ISOPSEUDOPTEROXAZOLE] | 8 µg/mL (≈ 25.9 µM) | 8 µg/mL (≈ 25.9 µM) | 13 µg/mL (≈ 42 µM) | > 128 µg/mL | inactive | inactive | 
5 | COC(=O)CCc1nc2c(C)c3c4c(c2o1)[C@@H](C)CC[C@@H]4[C@@H](C)C[C@H]3C=C(C)C | > 128 µg/mL | > 128 µg/mL | > 128 µg/mL | > 128 µg/mL | inactive | inactive | 
6 | CC(C)=C[C@@H]1C[C@H](C)[C@H]2CC[C@H](C)c3c2c1c(C)c1nc(C)oc31 | 8 µg/mL (≈ 24.7 µM) | 4 µg/mL (≈ 12.4 µM) | 2.5 µg/mL (≈ 7.73 µM) | > 128 µg/mL | inactive | inactive | 
7 | NNC(=O)c1ccncc1 [ISONIAZID] | 1 µg/mL (≈ 7.29 µM) | 0.25 µg/mL (≈ 1.82 µM) |  |  |  |  | 
8 | CN[C@H](CC(C)C)C(=O)N[C@H]1C(=O)N[C@@H](CC(N)=O)C(=O)N[C@H]2C(=O)N[C@H]3C(=O)N[C@H](C(=O)N[C@H](C(=O)O)c4cc(O)cc(O)c4-c4cc3ccc4O)[C@H](O)c3ccc(c(Cl)c3)Oc3cc2cc(c3O[C@@H]2O[C@H](CO)[C@@H](O)[C@H](O)[C@H]2O[C@H]2C[C@](C)(N)[C@H](O)[C@H](C)O2)Oc2ccc(cc2Cl)[C@H]1O [VANCOMYCIN] |  |  |  | 12.2 µg/mL (≈ 8.45 µM) |  |  | 
9 | CC(C)=C[C@@H]1C[C@H](C)[C@H]2CC[C@H](C)c3c2c1c(C)c1nc(-c2ccc(F)cc2)oc31 | > 64 µg/mL | > 64 µg/mL |  |  | inactive | inactive | 
10 | CC(C)=C[C@@H]1C[C@H](C)[C@H]2CC[C@H](C)c3c2c1c(C)c1nc(Cc2ccccc2)oc31 | > 64 µg/mL | 4 µg/mL (≈ 10 µM) | > 128 µg/mL | > 128 µg/mL | inactive | inactive | 
11 | COc1ccccc1-c1nc2c(C)c3c4c(c2o1)[C@@H](C)CC[C@@H]4[C@@H](C)C[C@H]3C=C(C)C | > 64 µg/mL | > 64 µg/mL | > 128 µg/mL | > 128 µg/mL | inactive | inactive | 
12 | CC(C)=C[C@@H]1C[C@H](C)[C@H]2CC[C@H](C)c3c2c1c(C)c1ncoc31 [PSEUDOPTEROXAZOLE] | 2 µg/mL (≈ 6.46 µM) | 4 µg/mL (≈ 12.9 µM) | 13 µg/mL (≈ 42 µM) | > 128 µg/mL | inactive | inactive | inactive
13 | CCCCCc1nc2c(C)c3c4c(c2o1)[C@@H](C)CC[C@@H]4[C@@H](C)C[C@H]3C=C(C)C [HOMOPSEUDOPTEROXAZOLE] | > 64 µg/mL | > 64 µg/mL | > 128 µg/mL | > 128 µg/mL | inactive | inactive | 
14 | CC(C)=C[C@@H]1C[C@H](C)[C@H]2CC[C@H](C)c3c2c1c(C)c1nc(CC(N)=O)oc31 | 4 µg/mL (≈ 10.9 µM) | 2 µg/mL (≈ 5.46 µM) | 4 µg/mL (≈ 10.9 µM) | 3 µg/mL (≈ 8.19 µM) | inactive | inactive | inactive
15 | CC(C)=C[C@@H]1C[C@H](C)[C@H]2CC[C@H](C)c3c2c1c(C)c1nc(CCC(=O)O)oc31 | 8 µg/mL (≈ 21 µM) | 4 µg/mL (≈ 10.5 µM) | 12 µg/mL (≈ 31.5 µM) | 12 µg/mL (≈ 31.5 µM) | inactive | inactive | 
16 | CC(C)=C[C@@H]1C[C@H](C)[C@H]2CC[C@H](C)c3c2c1c(C)c1nc(CCC(N)=O)oc31 | 4 µg/mL (≈ 10.5 µM) | 4 µg/mL (≈ 10.5 µM) | 7 µg/mL (≈ 18.4 µM) | 7 µg/mL (≈ 18.4 µM) | inactive | inactive | 
17 | CC[C@H](C)c1nc2c(C)c3c4c(c2o1)[C@@H](C)CC[C@@H]4[C@@H](C)C[C@H]3C=C(C)C | > 64 µg/mL | > 64 µg/mL | > 128 µg/mL | > 128 µg/mL | inactive | inactive | 
